Measurements from different studies.
Each line is one published result; the experiments were not run side by side.

Structure (SMILES)	test	conditions	chromatographic logD
CO[C@H](C(=O)N1Cc2c(-c3ccc(C(=O)N4CCCc5ccccc54)cn3)cnn2C[C@H]1C(C)C)c1cnn(C)c1 (single isomer, unassigned)	HPLC	pH 7.4	3.1
CCOC(=O)C1=C(C)N/C(=C/c2cc(C)n(-c3cccnc3)c2C)C1=O	HPLC	pH 7.4	1.9
C[C@@H]1Cn2ncc(-c3ccc(C(=O)N4CCCc5ccccc54)cc3)c2CN1C(=O)Cc1ccccc1	HPLC	pH 7.4	4.9
CC1=C(C#N)[C@@H](c2ccc(C#N)cc2S(C)(=O)=O)NC(=O)N1c1cccc(C(F)(F)F)c1	HPLC	pH 7.5	2.7
CO[C@@H](C(=O)N1Cc2c(-c3ccc(C(=O)N4CCCc5ccccc54)cc3)cnn2C[C@H]1C(C)C)c1cnn(C)c1 (single isomer, unassigned)	HPLC	pH 7.4	4.1
CC1=C(C(=O)OC(C)(C)C)C(=O)/C(=C\c2cc(C)n(-c3ccccc3C(F)(F)F)c2C)N1	HPLC	pH 7.4	3.8
CCc1nnc(NC(=O)c2nc(-c3ccc(Cl)cc3)n3c2CCCCC3)s1		pH 7.4	6.8
COc1cc(Cl)c(C(=O)N[C@@H](CN[C@H]2CC[C@@H](N)CC2)Cc2ccc(C#N)cc2)cc1-c1ccc(CN[C@H](C)c2ccc(C)cc2)o1	HPLC	pH 7.5	2.9
CCOC(=O)C1=C(C)N/C(=C/c2cc(C)n(-c3ccc(CN(C)C)cc3)c2C)C1=O	HPLC	pH 7.4	2.1
O=C(Nc1ccnc(C(F)(F)F)c1)Nc1cccc2c1OC(F)(F)O2	HPLC	pH 7.4	3.6
CCn1cnnc1C1CCN(C(=O)c2cn3ccc(C)cc3n2)CC1		pH 7.4	1.2
CCOC(=O)C1=C(C)N/C(=C/c2ccn(-c3ccccc3C(F)(F)F)c2)C1=O	HPLC	pH 7.4	3
Cn1c(-c2nc3cc(C(=O)N4CCCC(N)C4)ccc3n2C)cc2ccccc21 (stereo not shown)	HPLC	pH 7.4	2.8
CC1=C(C(N)=O)C(=O)/C(=C\c2cc(C)n(-c3ccccc3C(F)(F)F)c2C)N1	HPLC	pH 7.4	2.8
Nc1cccc2c1CN(C1CCC(=O)NC1=O)C2=O (stereo not shown)	HPLC	pH 7.4	-0.4
Cc1n[nH]c(CC(=O)N2Cc3c(-c4ccc(C(=O)N5CCCc6ccccc65)cc4)cnn3C[C@H]2C)n1	HPLC	pH 7.4	2.7
CC1=C(C#N)[C@@H](c2ccc(C#N)cc2)NC(=O)N1c1cccc(C(F)(F)F)c1	HPLC	pH 7.5	2.8
CCOC(=O)C1=C(C)N/C(=C/c2cc(C)n(-c3ccc(SC)cc3)c2C)C1=O	HPLC	pH 7.4	3.3
CC(C)(C)C1=CC(=NNC(=O)c2ccc([N+](=O)[O-])cc2)C=C(C(C)(C)C)C1=O	HPLC	pH 7.4	4.9
Cc1oc(-c2ccccc2)nc1C(=O)NCCN1CCCCCC1=O		pH 7.4	4.5
CCOC(=O)C1=C(C)N/C(=C/c2cc(CC)n(-c3ccccc3C(F)(F)F)c2CC)C1=O	HPLC	pH 7.4	3.6
C[C@@H]1Cn2ncc(-c3ccc(C(=O)N4CCCc5ccccc54)cc3)c2CN1C(=O)[C@H](C)c1ccccc1	HPLC	pH 7.4	5.2
